The results in this text go back to PubChem BioAssay.

Activity calls are given as the source filed them.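 Rule for the calls, unless noted: active = inhibition at or above 50% at 10 µM; inactive = inhibition below 50%.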

The nature of experiment [1]: inhibitors of TNFa-induced NFkB p65 translocation, primary screen, imaging, HUVEC, MLSMR starter and 10KST1 sets (AID 438;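 active = inhibition above 20% together with a positive visual image hit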;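 note: compound added about 3h40 before a 20 min TNFalpha stimulation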;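 for inhibition: signal is the nuclear over cytoplasmic p65 intensity ratio per well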). To be noted: HUVEC TNFa-induced p65 nuclear translocation; cell count: measured here: nuclei count (cytotoxicity indicator), at 2.08 µM; inhibition: at 2 µM, stronger effect = higher value, 0% TNFa-plus-vehicle, 100% no-TNFa wells.
Experiment [2] can be described thus: reduction of polyQ htt aggregates in cells – imaging, exon1htt(103Q)mCFP cells, high-content imaging, primary screen (AID 483;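 active = visual image review flags a hit and inhibition of aggregation exceeds 20%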;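 note: compound exposure lasted 3 days before fixation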;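 for nuclei count: percent of the per-plate median nuclei count of sample wells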). The note with it: exon1htt(103Q)mCFP cell line, aggregate imaging, at 2 µM; inhibition of aggregation: stronger effect = higher value; nuclei count: measured here: cell count, toxicity.
A short description of experiment [3]: endothelial E-selectin expression blockers – imaging, HUVEC, immunofluorescence, MLSMR starter and 10KST1 sets, primary screen (AID 487;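 active = visually confirmed hit in the image check and inhibition above 20%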;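 for inhibition: signal is fraction of cell area covered by stained E-selectin grains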;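 for nuclei count: 100% = median nuclei count of all wells on the same plate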). To be noted: HUVEC TNFalpha-induced E-selectin immunofluorescence imaging, at 2 µM; inhibition: stronger effect = higher value; nuclei count: measured here: cell number, toxicity.
In experiment [4] the target is Voltage-gated potassium channel subunit beta-2 (Rattus norvegicus) (UniProt P62483). As to the kind of experiment: inhibitors of rat Kvbeta2 reductase activity – biochemical, NADPH fluorescence, primary screen (AID 622;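 active = fluorescence slope higher than the sample average by over 3 SD, cut at about -0.22 in these data, passing the limit was not always enough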;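 note: slope of raw intensity against log time taken from 70 to 1610 s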). The note with it: recombinant KvBeta, 4-cyanobenzaldehyde reduction, at 10 µM, stronger effect = higher value.
The target is the same in experiment [5]. Description: enhancers of rat Kvbeta2 NADPH turnover – biochemical, NADPH fluorescence, primary screen (AID 623;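 active = NADPH fluorescence slope more negative than the mean of all samples by about 3 SD, 99.7% confidence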;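 note: fluorescence intensity change per second fitted from 20 to 320 s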). To be noted: Recombinant KvBeta, NADPH fluorescence decrease slope, 10 min; at 10 µM; stronger effect = lower value.
Experiment [6] deals with Muscarinic acetylcholine receptor M4 (Homo sapiens) (UniProt P08173). Description: M4-linked GIRK flux change, two-sided – cell-based, HEK293 M4/GIRK, thallium flux, BTC-AM, M4 allosteric agonist project, primary screen (AID 625;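 active = fluorescence slope after compound addition differing from the mean of all tested samples at 99.7% confidence, mostly higher but some lower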;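 note: thallium influx through GIRK channels coupled to M4 in HEK293 cells with BTC-AM dye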). To be noted: at 10 µM, actives lie on both sides. In short, it runs like this: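 System: HEK293 cells with M4 receptor and GIRK channels | Incubation: Cells overnight at 37 °C, BTC-AM loading 1 h, reads 2 min total | Technique: Kinetic BTC-AM fluorescence sampled at 1 Hz, 10 s pre-addition baseline | Measure: Post-addition slope, 15–24 s, of baseline-normalized fluorescence | Control set: Carbachol positive, DMSO negative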

The nature of experiment [7]: blockers of RIG-like receptor reporter activation – cell-based, Sendai virus stimulus, luciferase, 10K MLSCN set, TLR/RLR signaling modifier project, primary screen (AID 602276).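 Note: firefly luciferase from ISG56 promoter only with Renilla not read in this screen; 0% = Sendai virus plus DMSO and 100% = medium plus DMSO without virus.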 To be noted: HEK293 RL24 IRF3 luciferase reporter, at 10 µM, stronger effect = higher value. On the technique in general: A reporter such as luciferase makes a cellular process visible.
Experiment [8] can be described thus: TLR3 IRF3 reporter activation blockers – cell-based, poly I:C stimulus, luciferase, 10K MLSCN set, primary screen (AID 602277;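 active = inhibition of the reporter signal at or above 50%; inactive = inhibition below 50%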). The note with it: HEK293-TLR3 RL24 IRF3 luciferase reporter, at 10 µM, stronger effect = higher value.

Sequence of Muscarinic acetylcholine receptor M4 (Homo sapiens) (P08173 whole entry, looked up): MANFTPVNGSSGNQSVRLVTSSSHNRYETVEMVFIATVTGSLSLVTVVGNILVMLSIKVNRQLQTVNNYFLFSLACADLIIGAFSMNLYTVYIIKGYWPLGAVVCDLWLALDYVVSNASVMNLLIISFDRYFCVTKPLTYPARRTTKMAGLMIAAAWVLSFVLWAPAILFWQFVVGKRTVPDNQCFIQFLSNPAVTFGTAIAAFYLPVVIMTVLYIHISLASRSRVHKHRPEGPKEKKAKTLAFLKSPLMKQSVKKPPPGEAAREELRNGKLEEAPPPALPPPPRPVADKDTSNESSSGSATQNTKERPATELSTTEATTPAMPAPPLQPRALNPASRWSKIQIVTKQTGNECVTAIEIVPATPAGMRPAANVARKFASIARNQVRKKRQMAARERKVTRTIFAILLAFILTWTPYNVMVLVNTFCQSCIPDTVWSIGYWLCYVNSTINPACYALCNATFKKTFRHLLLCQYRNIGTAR
Sequence of Voltage-gated potassium channel subunit beta-2 (Rattus norvegicus) (P62483 whole entry, looked up): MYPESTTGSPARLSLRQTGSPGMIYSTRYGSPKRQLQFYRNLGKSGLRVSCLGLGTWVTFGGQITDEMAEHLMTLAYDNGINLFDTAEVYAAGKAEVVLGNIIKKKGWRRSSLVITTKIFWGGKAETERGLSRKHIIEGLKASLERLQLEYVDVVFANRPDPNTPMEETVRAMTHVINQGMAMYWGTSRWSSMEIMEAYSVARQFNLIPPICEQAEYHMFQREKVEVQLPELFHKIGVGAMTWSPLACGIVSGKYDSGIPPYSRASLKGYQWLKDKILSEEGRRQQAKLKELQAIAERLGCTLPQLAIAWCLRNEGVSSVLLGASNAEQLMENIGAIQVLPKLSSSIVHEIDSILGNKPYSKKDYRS

What is called inhibition is the relative decrease from the control value, in per cent. On to `CCCCN(CCCC)CCCNC(=O)CC1Oc2ccc(C)cc2NC1=O` (centres undefined), for which the cell count in experiment [1] was 618. The inhibition was -18.4% (inactive) in experiment [1], -6.4% (inactive) in experiment [3], 17.2% (inactive) in experiment [7] and 23.7% (inactive) in experiment [8]. Also, the inhibition of aggregation in experiment [2] was 4.4% (inactive). Moreover, the nuclei count in experiment [2] was 110%; in experiment [3], 92.1%. Besides, the figures for the fluorescence slope in experiment [4] and in experiment [6] were -0.242 (inactive) and 0.00528 (inactive), respectively. For the same compound, the NADPH fluorescence slope in experiment [5] is -7e-06 (inactive).
As for `O=C(CSc1nc(C2CCCCC2)n(-c2ccccc2)n1)NCCN1C(=O)CSC1=O`, in experiment [1], the cell count is 382. The inhibition is -5.9% (inactive) in experiment [1], -13.3% (inactive) in experiment [3], 15.1% (inactive) in experiment [7] and 23.3% (inactive) in experiment [8]. The inhibition of aggregation in experiment [2] was 8% (inactive). The nuclei count was 112% in experiment [2] and 140% in experiment [3]. Also, the fluorescence slope in experiment [4] is -0.572 (inactive); in experiment [6], 0.00728 (inactive). The NADPH fluorescence slope in experiment [5] was -4.9e-05 (inactive).
For the compound `COc1cccc(NC(=O)CSc2nnc(-c3cccs3)n2C)c1`, in experiment [1], the cell count is 576. Further, the inhibition in experiment [1] was -8.5% (inactive); in experiment [3] it was -65.4% (inactive); in experiment [7] it was 8.77% (inactive); in experiment [8], 6.56% (inactive). Also, the inhibition of aggregation in experiment [2] is 19.8% (inactive). The nuclei count in experiment [2] stood at 65.7%; in experiment [3] it was 95.9%. For the same compound, the fluorescence slope in experiment [4] is -0.278 (inactive); in experiment [6], 0.00909 (inactive). In experiment [5], the NADPH fluorescence slope was -5e-05 (inactive).
With `COc1cccc(OC)c1C(=O)n1nc(C)cc1C`, the cell count in experiment [1] was 489. For the same compound, the inhibition in experiment [1] was -18.1% (inactive); in experiment [3] it was -10.8% (inactive); in experiment [7], 14.5% (inactive); in experiment [8] it was 4.66% (inactive). In experiment [2], the inhibition of aggregation was -12.3% (inactive). The values for the nuclei count in experiment [2] and in experiment [3] were 99.8% and 95.6%, respectively. Moreover, the values for the fluorescence slope in experiment [4] and in experiment [6] were -0.591 (inactive) and 0.00413 (inactive), respectively. Besides, the NADPH fluorescence slope in experiment [5] is -3.7e-05 (inactive).
With `COc1cc2c(cc1OC)-c1cc(OCc3cccnc3)nc(=O)n1CC2`, in experiment [1], the cell count amounted to 753. Also, the inhibition in experiment [1] is -8.4% (inactive); in experiment [3], -49% (inactive); in experiment [7], 31.6% (inactive); in experiment [8], 28.8% (inactive). In addition, the inhibition of aggregation in experiment [2] is -4.9% (inactive). In addition, the nuclei count in experiment [2] came to 96.1%; in experiment [3] it was 116%. For the same compound, the values for the fluorescence slope in experiment [4] and in experiment [6] were -0.0427 (active) and 0.00535 (inactive), respectively. In experiment [5], the NADPH fluorescence slope was -1.1e-05 (inactive).
Regarding `COCCNC(=O)CN(C)S(=O)(=O)c1ccc2c(c1)OCCO2`, the cell count in experiment [1] turned out to be 577. In addition, the inhibition in experiment [1] is -12.1% (inactive); in experiment [3] it was -59.8% (inactive); in experiment [7], 11.9% (inactive); in experiment [8], 21.2% (inactive). In addition, the inhibition of aggregation in experiment [2] is -1.9% (inactive). Besides, the results for the nuclei count in experiment [2] and in experiment [3] were 101% and 108%, respectively. Moreover, the fluorescence slope in experiment [4] is -0.527 (inactive); in experiment [6], 0.00472 (inactive). In addition, the NADPH fluorescence slope in experiment [5] is 1.9e-05 (inactive).
For `O=c1oc2ccccc2n1CCc1ccccc1`, in experiment [1], the cell count is 470. For the same compound, the inhibition in experiment [1] was -4.6% (inactive); in experiment [3], -76.9% (inactive); in experiment [7] it was -4.32% (inactive); in experiment [8], -4.85% (inactive). For the same compound, the inhibition of aggregation in experiment [2] is 0% (inactive). Besides, the values for the nuclei count in experiment [2] and in experiment [3] were 88.3% and 238%, respectively. Also, the values for the fluorescence slope in experiment [4] and in experiment [6] were -0.522 (inactive) and 0.00443 (inactive), respectively. For the same compound, the NADPH fluorescence slope in experiment [5] is -0.000209 (inactive).
In the case of `CCCCCOC(=O)CSc1nnc(-c2cc(OC)c(OC)c(OC)c2)o1`, in experiment [1], the cell count came out at 747. The inhibition was -21.6% (inactive) in experiment [1], -73.6% (inactive) in experiment [3], 3.74% (inactive) in experiment [7] and 10.4% (inactive) in experiment [8]. The inhibition of aggregation in experiment [2] is 16.3% (inactive). The nuclei count in experiment [2] was found to be 116%; in experiment [3], 119%. Besides, the fluorescence slope was -0.363 (inactive) in experiment [4] and 0.00542 (inactive) in experiment [6]. For the same compound, the NADPH fluorescence slope in experiment [5] was -3.4e-05 (inactive).
Turning to `O=C(CN(c1ccc(F)cc1)S(=O)(=O)c1ccc2c(c1)OCCO2)NCC1CCCO1` (centres undefined), the cell count in experiment [1] is 472. Besides, the inhibition was 0.8% (inactive) in experiment [1], -58.6% (inactive) in experiment [3], 17% (inactive) in experiment [7] and 24.3% (inactive) in experiment [8]. In experiment [2], the inhibition of aggregation was -6.6% (inactive). Further, the figures for the nuclei count in experiment [2] and in experiment [3] were 92.4% and 107%, respectively. Moreover, the fluorescence slope is -0.453 (inactive) in experiment [4] and 0.00466 (inactive) in experiment [6]. For the same compound, the NADPH fluorescence slope in experiment [5] was -4.3e-05 (inactive).
For the compound `CC1CCN(C(=O)c2cc(-c3ccc(Cl)c(Cl)c3)on2)CC1`, the cell count in experiment [1] was 435. For the same compound, the inhibition is 0.9% (inactive) in experiment [1], 6.5% (inactive) in experiment [3], -41% (inactive) in experiment [7] and -89% (inactive) in experiment [8]. Further, the inhibition of aggregation in experiment [2] was 4.2% (inactive). Further, the nuclei count was found to be 94% in experiment [2] and 91.7% in experiment [3]. The fluorescence slope is -0.449 (inactive) in experiment [4] and 0.00453 (inactive) in experiment [6]. For the same compound, the NADPH fluorescence slope in experiment [5] is -3.4e-05 (inactive).
With `O=C1C2C3C=CC(C3)C2C(=O)N1CNc1ccc(O)cc1` (centres undefined), in experiment [1], the cell count turned out to be 307. The inhibition in experiment [1] is 8.9% (inactive); in experiment [3] it was 32.1% (inactive); in experiment [7], 4.46% (inactive); in experiment [8], 2.67% (inactive). The inhibition of aggregation in experiment [2] was -9.8% (inactive). Moreover, the nuclei count turned out to be 108% in experiment [2] and 106% in experiment [3]. The fluorescence slope in experiment [4] is -0.507 (inactive); in experiment [6], 0.00588 (inactive). Besides, the NADPH fluorescence slope in experiment [5] was 2.6e-05 (inactive).
Turning to `c1ccc(CNc2ccc3c(c2)ncn3C2CCCCC2)nc1`, the cell count in experiment [1] came to 171. In addition, the inhibition in experiment [1] was -4.9% (inactive); in experiment [3], -12.5% (inactive); in experiment [7], -10.6% (inactive); in experiment [8] it was -24.3% (inactive). The inhibition of aggregation in experiment [2] is 20% (inactive). The figures for the nuclei count in experiment [2] and in experiment [3] were 78.3% and 97%, respectively. The results for the fluorescence slope in experiment [4] and in experiment [6] were -0.58 (inactive) and 0.00406 (inactive), respectively. Further, the NADPH fluorescence slope in experiment [5] is 4.2e-05 (inactive).
Consider `CS(=O)(=O)Nc1ccc(C(=O)NCCc2ccccc2)cc1`, for which the cell count in experiment [1] came to 342. In addition, the inhibition in experiment [1] was -2% (inactive); in experiment [3] it was -69% (inactive); in experiment [7] it was -13.2% (inactive); in experiment [8], -40.3% (inactive). The inhibition of aggregation in experiment [2] is -9.2% (inactive). For the same compound, the results for the nuclei count in experiment [2] and in experiment [3] were 108% and 125%, respectively. The fluorescence slope is -0.535 (inactive) in experiment [4] and 0.00454 (inactive) in experiment [6]. Besides, the NADPH fluorescence slope in experiment [5] is -1.7e-06 (inactive).
With `O=C(CN1C(=O)CC(c2ccco2)Sc2ccccc21)Nc1ccc2c(c1)OCCO2` (centres undefined), the cell count in experiment [1] was 809. Also, the inhibition is -2.8% (inactive) in experiment [1], -69.7% (inactive) in experiment [3], 14.9% (inactive) in experiment [7] and 9.54% (inactive) in experiment [8]. In addition, the inhibition of aggregation in experiment [2] is -218% (inactive). Moreover, the nuclei count was found to be 99.6% in experiment [2] and 105% in experiment [3]. For the same compound, the fluorescence slope in experiment [4] was -0.459 (inactive); in experiment [6] it was 0.0054 (inactive). The NADPH fluorescence slope in experiment [5] was -1.9e-05 (inactive).
